We go through 17 compounds from ChEMBL document CHEMBL4364290, “Light-controlled inhibition of BRAFV600E kinase” (Eur J Med Chem, 2019).

The source made the active and inactive calls. The rule behind the calls is not given here.

Series [1] in a line: Drug isomerization in DMSO-d6 irradiated at 365 nm assessed as cis isomer level at PSS at 2 mg/ml measured after 90 mins under room temperature by 1H and 19F-NMR spectroscopic analysis.
A short description of series [2]: Drug isomerization in DMSO-d6 irradiated at 365 nm assessed as cis isomer level at PSS at 2 mg/ml measured after 120 mins under room temperature by 1H and 19F-NMR spectroscopic analysis.
Series [3] has as its target T1, Serine/threonine-protein kinase B-raf (Homo sapiens, UniProt P15056, V600E). In words: Inhibition of human recombinant N-terminal GST/His6-tagged BRAF V600E mutant (Q417 to H766 residues) expressed in Sf9 insect cells using MEK1 as substrate measured after 1 hr using preheated compound at 60 degC for 30 mins by Western blot analysis. (Immunoblotting shows a protein as a band on a membrane.)

Series [4] is described as follows: Drug isomerization in DMSO-d6 assessed as cis isomer level at PSS at 2 mg/ml irradiated at 365 nm light measured immediately by 1H-NMR spectroscopic analysis.
A short description of series [5]: Absorption property of the compound in DMSO assessed as maximum absorption wavelength. The format is physicochemical. In outline:
(§1)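 λmax of the trans isomer recorded in DMSO and in BRAF assay buffer.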

Series [6] in a line: Absorption property of the compound in pH 7.5 tris HCl buffer assessed as maximum absorption wavelength. The format is physicochemical. In outline:
as §1

Series [7] is described as follows: Stability of the compound in DMSO-D6 at 2 mg/ml by 1H-19F NMR analysis. Format: physicochemical. Particulars: read-out: Stability.
Series [8] is described as follows: Drug isomerization in DMSO-d6 irradiated at 365 nm assessed as cis isomer level at PSS at 2 mg/ml measured after 60 mins under room temperature by 1H and 19F-NMR spectroscopic analysis.
For a further series, the system named is A-375. In words: Cytotoxicity against human A375 cells harboring BRAF V600E mutant assessed as reduction in cell viability at 10 uM incubated for 24 hrs by MTS assay. Format: functional, cell-based. In outline: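 A375 melanoma cells (BRAF V600E) exposed 24 h to 10 µM compound, thermally adapted or 365 nm-irradiated, versus DMSO control; viability by MTS assay.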
(In general: Tetrazolium assays rely on reduction of a dye to a coloured formazan, in cell work by metabolically active cells.)

Series [9] concerns Serine/threonine-protein kinase B-raf (Homo sapiens), P15056 [V600E]. Nature of the series: Inhibition of BRAF V600E mutant in human SK-MEL-28 cells using peptide substrate by STK-Pamchip array-based method. The format is cell-based. In outline: (§2)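 SK-Mel-28 cell lysates treated with DMSO control or inhibitor, either dark (thermally adapted) or irradiated with 365 nm light; kinase activity profiled on PamGene STK peptide chips.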

For series [10], the target named is T1, Serine/threonine-protein kinase B-raf. Nature of the series: Inhibition of human recombinant BRAF V600E mutant using MEK1 as substrate measured after 1 hr by Western blot analysis.
A short description of series [11]: Drug isomerization in DMSO-d6 irradiated at 365 nm assessed as cis isomer level at PSS at 2 mg/ml measured after 70 mins under room temperature by 1H and 19F-NMR spectroscopic analysis.
Series [12] is described as follows: Drug isomerization in DMSO-d6 irradiated at 365 nm assessed as cis isomer level at PSS at 2 mg/ml measured after 100 mins under room temperature by 1H and 19F-NMR spectroscopic analysis.
Series [13] in a line: Drug isomerization in DMSO-d6 irradiated at 365 nm assessed as cis isomer level at PSS at 2 mg/ml measured after 75 mins under room temperature by 1H and 19F-NMR spectroscopic analysis.
Series [14] can be described thus: Drug isomerization in DMSO-d6 irradiated at 365 nm assessed as cis isomer level at PSS at 2 mg/ml measured after 135 mins under room temperature by 1H and 19F-NMR spectroscopic analysis.
Series [15] is described as follows: Half life of the compound in DMSO-d6 at 2 mg/ml measured at room temperature under 365 nm light irradiation using trans-isomer form of compound by 1H-19F NMR spectroscopic analysis. In outline: (§3)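 Cis isomer generated by 365 nm irradiation to PSS; half-life of thermal cis-to-trans relaxation followed at room temperature in DMSO, in BRAF assay buffer, or in 1:1 BRAF assay buffer/acetonitrile where solubility required.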

In series [16] the target is T1, Serine/threonine-protein kinase B-raf. Nature of the series: Inhibition of human recombinant N-terminal GST/His6-tagged BRAF V600E mutant (Q417 to H766 residues) expressed in Sf9 insect cells using MEK1 as substrate measured after 1 hr using light irradiated compound at 365 nm for 45 mins by Western blot analysis.
A short description of series [17]: Drug isomerization in DMSO-d6 irradiated at 365 nm assessed as rate of thermal relaxation measured as cis isomer level at PSS at 2 mg/ml measured after 18 hrs storage in dark at room temperature by 1H-NMR spectroscopic analysis.
Series [18] can be described thus: Half life of the compound in pH 7.5 tris HCl buffer/acetonitrile at 2 mg/ml measured at room temperature under 365 nm light irradiation using trans-isomer form of compound by 1H-19F NMR spectroscopic analysis. In a few lines:
as §3

A short description of series [19]: Half life of the compound in pH 7.5 tris HCl buffer at 2 mg/ml measured at room temperature under 365 nm light irradiation using trans-isomer form of compound by 1H-19F NMR spectroscopic analysis. In a few lines: as §3
Series [20] is described as follows: Drug isomerization in bovine plasma at 10 uM measured after 20 hrs at 37 degC by LCMS analysis. Format: ADME, cell-free, Bos taurus. Particulars: cattle.
Series [21] can be described thus: Thermal re-isomerization in bovine plasma assessed as trans-isomer formation at 10 uM measured after 1 hr at 37 degC using pre-irradiated compound at 365 nm light for 1 hr by LCMS analysis. The format is ADME, cell-free, Bos taurus. The conditions noted are these: cattle.
Series [22] is described as follows: Drug re-isomerization in DMSO-d6 assessed as cis isomer level at PSS at 2 mg/ml measured after 20 hrs under dark condition at room temperature using irradiated compound by 1H-NMR spectroscopic analysis.
For series [23], the system named is Serine/threonine-protein kinase B-raf (Homo sapiens), P15056 [V600E]. Nature of the series: Inhibition of BRAF V600E mutant in human SK-MEL-28 using peptide as substrate using irradiated compound at 365 nm light for 45 mins by STK-Pamchip array-based method. The format is cell-based. In outline: as §2
Series [24] in a line: Drug isomerization in DMSO-d6 irradiated at 365 nm assessed as rate of thermal relaxation measured as cis isomer level at PSS at 2 mg/ml measured after 70 hrs storage in dark at room temperature by 1H-NMR spectroscopic analysis.
A short description of series [25]: Drug isomerization in DMSO-d6 irradiated at 365 nm assessed as cis isomer level at PSS at 2 mg/ml measured after 40 mins under room temperature by 1H and 19F-NMR spectroscopic analysis.
Series [26] can be described thus: Drug isomerization in DMSO-d6 irradiated at 365 nm assessed as rate of thermal relaxation measured as cis isomer level at PSS at 2 mg/ml measured after 2.5 hrs storage in dark at room temperature by 1H-NMR spectroscopic analysis.
Series [27] is described as follows: Drug isomerization in DMSO-d6 irradiated at 365 nm assessed as cis isomer level at PSS at 2 mg/ml measured after 30 mins under room temperature by 1H and 19F-NMR spectroscopic analysis.

T1 sequence (P15056 2-766 V600E limits assumed): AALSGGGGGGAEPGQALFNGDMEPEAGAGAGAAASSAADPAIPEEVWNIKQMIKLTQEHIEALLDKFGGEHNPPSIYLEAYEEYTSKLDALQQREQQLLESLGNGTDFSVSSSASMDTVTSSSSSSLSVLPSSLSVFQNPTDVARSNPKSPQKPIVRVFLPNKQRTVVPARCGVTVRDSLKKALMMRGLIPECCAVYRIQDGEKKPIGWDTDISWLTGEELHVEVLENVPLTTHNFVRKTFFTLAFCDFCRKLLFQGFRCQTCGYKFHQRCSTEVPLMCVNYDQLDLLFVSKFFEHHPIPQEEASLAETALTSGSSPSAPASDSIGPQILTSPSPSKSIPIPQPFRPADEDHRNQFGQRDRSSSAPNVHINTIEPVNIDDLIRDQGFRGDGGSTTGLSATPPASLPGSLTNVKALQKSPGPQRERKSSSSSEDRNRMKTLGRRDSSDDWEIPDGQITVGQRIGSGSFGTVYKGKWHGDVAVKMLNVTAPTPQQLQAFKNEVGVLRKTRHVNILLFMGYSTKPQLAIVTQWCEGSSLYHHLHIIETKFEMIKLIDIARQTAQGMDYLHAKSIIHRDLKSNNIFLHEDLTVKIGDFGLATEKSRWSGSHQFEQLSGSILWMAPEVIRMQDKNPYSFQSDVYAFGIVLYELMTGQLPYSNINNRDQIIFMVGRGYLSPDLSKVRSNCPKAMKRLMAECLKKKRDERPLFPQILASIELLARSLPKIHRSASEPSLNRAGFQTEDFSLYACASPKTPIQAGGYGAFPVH
Chain of Serine/threonine-protein kinase B-raf (Homo sapiens), P15056 [V600E] (P15056 whole entry V600E): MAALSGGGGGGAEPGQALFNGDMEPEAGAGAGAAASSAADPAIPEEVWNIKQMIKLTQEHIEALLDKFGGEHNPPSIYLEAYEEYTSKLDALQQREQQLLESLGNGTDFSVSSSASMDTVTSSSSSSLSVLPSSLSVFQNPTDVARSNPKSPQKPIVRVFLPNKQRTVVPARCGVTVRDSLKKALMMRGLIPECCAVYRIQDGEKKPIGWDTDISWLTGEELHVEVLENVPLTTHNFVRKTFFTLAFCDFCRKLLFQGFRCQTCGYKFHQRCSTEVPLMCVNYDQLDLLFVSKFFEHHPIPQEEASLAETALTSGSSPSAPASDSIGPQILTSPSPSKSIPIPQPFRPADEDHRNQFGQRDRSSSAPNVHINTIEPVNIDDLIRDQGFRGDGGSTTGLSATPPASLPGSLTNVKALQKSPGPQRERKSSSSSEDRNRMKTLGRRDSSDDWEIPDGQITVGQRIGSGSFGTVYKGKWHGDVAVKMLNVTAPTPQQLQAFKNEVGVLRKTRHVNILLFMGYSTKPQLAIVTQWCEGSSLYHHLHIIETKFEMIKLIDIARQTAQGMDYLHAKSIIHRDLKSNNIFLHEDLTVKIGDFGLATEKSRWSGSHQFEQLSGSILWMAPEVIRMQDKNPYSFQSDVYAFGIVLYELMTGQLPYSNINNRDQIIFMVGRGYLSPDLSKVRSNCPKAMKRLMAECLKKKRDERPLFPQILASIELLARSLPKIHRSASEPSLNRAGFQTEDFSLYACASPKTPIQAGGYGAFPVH

`COc1n[nH]c2ncc(NC(=O)c3c(F)ccc(/N=N/c4ccc(F)cc4)c3F)cc12`: the Drug metabolism in series [1] is 58%; in series [2], 62%; in series [4], 62%. Further, the IC50 in series [3] worked out at 2600 nM. Moreover, the results for the Activity in [5] and in series [6] were 335 nm and 338 nm, respectively. For the same compound, the remaining at 2 mg/ml in series [7] was more than 95%.
Take `COc1ccc(/N=N/c2cccc(C(=O)Nc3cnc4[nH]nc(OC)c4c3)c2)cc1`: the Drug metabolism was found to be 94% in [1], 92% in series [8] and 73% in series [4]. The IC50 in [3] turned out to be 100 nM. The values for the Activity in series [5] and in series [6] were 352 nm and 345 nm, respectively. For the same compound, the remaining at 2 mg/ml in series [7] is more than 95%.
Take `COc1n[nH]c2ncc(NC(=O)c3c(F)ccc(NS(=O)(=O)c4ccccc4)c3F)cc12`: the result in the series with A-375 was Active. For the same compound, in series [9], the inhibition result is “Active”. Moreover, the IC50 in series [10] is 22 nM.
Turning to `COc1n[nH]c2ncc(NC(=O)c3c(F)ccc(/N=N/c4ccc(C)cc4)c3F)cc12`, the Drug metabolism in series [11] was 80%; in series [12], 84%; in series [4], 84%. The IC50 in [3] came out at 32 nM. Besides, the Activity is listed as 340 nm in series [5] and 338 nm in series [6]. In series [7], the remaining at 2 mg/ml is more than 95%.
Consider `COc1n[nH]c2ncc(NC(=O)c3c(F)ccc(/N=N/c4ccccc4C)c3F)cc12`, for which the Drug metabolism was found to be 60% in series [13], 77% in [14] and 77% in series [4]. Further, the IC50 in [3] was determined as 1700 nM. In addition, the results for the Activity in [5] and in [6] were 335 nm and 334 nm, respectively. Also, in series [7], the remaining at 2 mg/ml was more than 95%.
Consider `COc1ccccc1/N=N\c1ccc(F)c(C(=O)Nc2cnc3[nH]nc(OC)c3c2)c1F`, for which the T1/2 in series [15] and in series [18] was more than 24 h in each case. In series [16], the IC50 came to 360 nM. The Drug metabolism in series [17] is 79%.
In the case of `COc1n[nH]c2ncc(NC(=O)c3c(F)ccc(/N=N\c4ccccc4)c3F)cc12`, the T1/2 was more than 10 h in series [15] and 5.4 h in series [19]. Further, in [16], the half-inhibitory concentration (IC50) worked out at 157 nM. Further, the Drug metabolism entry in series [20] was “Metabolite_Detected”; in series [21], “Metabolite_Detected”; in series [22] it was 36%. Moreover, the inhibition entry in series [23] was “inactive”.
Turning to `COc1ccccc1/N=N/c1ccc(F)c(C(=O)Nc2cnc3[nH]nc(OC)c3c2)c1F`, the Drug metabolism in series [1], in series [8] and in series [4] was 88% each time. Further, in series [3], the IC50 was 300 nM. In addition, the Activity was 334 nm in series [5] and 327 nm in [6]. For the same compound, the remaining at 2 mg/ml in [7] was more than 95%.
Consider `COc1n[nH]c2ncc(NC(=O)c3c(F)ccc(/N=N\c4ccccc4C)c3F)cc12`, for which the results for the T1/2 in series [15] and in series [18] were more than 70 h and more than 24 h, respectively. For the same compound, the IC50 in [16] amounted to 540 nM. The Drug metabolism in series [24] was found to be 62%.
Turning to `COc1n[nH]c2ncc(NC(=O)c3c(F)ccc(/N=N/c4ccccc4F)c3F)cc12`, the Drug metabolism in [25] is 68%; in [11] it was 71%; in series [4] it was 71%. Further, the IC50 in series [3] stood at 320 nM. Further, the Activity in [5] is 336 nm; in series [6], 331 nm. The remaining at 2 mg/ml in series [7] was more than 95%.
On to `COc1n[nH]c2ncc(NC(=O)c3c(F)ccc(/N=N\c4ccc(F)cc4)c3F)cc12`, for which the T1/2 in series [15] was more than 20 h; in series [18] it was more than 24 h. For the same compound, in [16], the concentration for half-maximal inhibition (IC50) stood at 8100 nM. For the same compound, the Drug metabolism in [22] is 60%.
Regarding `COc1n[nH]c2ncc(NC(=O)c3c(F)ccc(/N=N\c4ccccc4F)c3F)cc12`, the T1/2 was more than 20 h in [15] and 5 h in series [18]. Further, the IC50 in series [16] turned out to be 660 nM. In addition, the Drug metabolism in [22] was found to be 51%; in series [26], 50%.
For `CCCS(=O)(=O)Nc1ccc(F)c(C(=O)c2c[nH]c3ncc(-c4ccc(Cl)cc4)cc23)c1F`, the outcome in the series with A-375 was Active.
In the case of `COc1ccc(/N=N\c2cccc(C(=O)Nc3cnc4[nH]nc(OC)c4c3)c2)cc1`, the T1/2 in [15] and in [19] was more than 10 h throughout. Moreover, the half-inhibitory concentration (IC50) in [16] was 450 nM. In addition, the Drug metabolism in series [22] is 34%.
For the compound `COc1ccc(/N=N\c2ccc(F)c(C(=O)Nc3cnc4[nH]nc(OC)c4c3)c2F)cc1`, the T1/2 was more than 10 h in series [15] and more than 24 h in series [18]. Besides, in series [16], the IC50 was 470 nM. For the same compound, the Drug metabolism in series [22] is 79%.
For the compound `COc1n[nH]c2ncc(NC(=O)c3c(F)ccc(/N=N\c4ccc(C)cc4)c3F)cc12`, the figures for the T1/2 in [15] and in series [18] were more than 20 h and more than 24 h, respectively. Besides, the concentration for half-maximal inhibition (IC50) in series [16] is 9 nM. In addition, the Drug metabolism in series [22] was found to be 73%.
Turning to `COc1ccc(/N=N/c2ccc(F)c(C(=O)Nc3cnc4[nH]nc(OC)c4c3)c2F)cc1`, the Drug metabolism was determined as 92% in [1], 60% in series [27], 83% in series [8] and 96% in [4]. In series [3], the IC50 came to 92 nM. Also, the Activity in [5] amounted to 357 nm; in [6], 341 nm. Besides, the remaining at 2 mg/ml in series [7] is more than 95%.

In general, IC50 refers to the concentration that gives 50% inhibition.
